{
  "source": "paper PMC12311552",
  "about": "(Molecular Metabolism, 2025)",
  "key": {"[1]": {"system": "diet-induced obese mice", "assay": "Subchronic, repeated dose study in diet-induced obese mice", "assay_type": "in vivo, mouse", "details": "DIO mice"}, "[2]": {"system": "male NMRI mice", "assay": "Acute food intake in lean mice", "assay_type": "in vivo, mouse", "how_it_was_run": "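Males, 5 weeks old on arrival, 4/cage, lights off 3 PM, chow ad libitum. Randomised by bodyweight (n = 7–8/group) with a vehicle group (50 mM phosphate pH 7.0, 5% mannitol; 5 mL/kg). Fasted from 6 h before night, dosed SC once 1 h before dark. Hourly food intake over 24 h as % of vehicle mean. ED50 by nonlinear fit.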"}, "[3]": {"system": "Chow-fed male C57BL/6JRj mice", "assay": "3D whole-brain imaging by light-sheet fluorescence microscopy", "assay_type": "in vivo, mouse", "details": "single s.c. dose 100 nmol/kg; SFO, AP, ME, choroid plexus, ARH", "how_it_was_run": "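Chow-fed males (n = 8/group) got one SC dose of unlabelled test compound or a Cy5-labelled analogue (Lys10), each 100 nmol/kg, and were killed at 6 h. Competition group: unlabelled 100 nmol/kg SC at 0, 8 and 24 h, labelled analogue 1 h later, killed after 1 h. Tongue was positive control. Tissue was perfusion-fixed, cleared and light-sheet imaged, giving atlas-aligned regional mean fluorescence (CVOs, ARH).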"}, "[4]": {"molecular_target": "human NPY2R (human) (UniProt P49146)", "sequence (P49146 whole entry)": "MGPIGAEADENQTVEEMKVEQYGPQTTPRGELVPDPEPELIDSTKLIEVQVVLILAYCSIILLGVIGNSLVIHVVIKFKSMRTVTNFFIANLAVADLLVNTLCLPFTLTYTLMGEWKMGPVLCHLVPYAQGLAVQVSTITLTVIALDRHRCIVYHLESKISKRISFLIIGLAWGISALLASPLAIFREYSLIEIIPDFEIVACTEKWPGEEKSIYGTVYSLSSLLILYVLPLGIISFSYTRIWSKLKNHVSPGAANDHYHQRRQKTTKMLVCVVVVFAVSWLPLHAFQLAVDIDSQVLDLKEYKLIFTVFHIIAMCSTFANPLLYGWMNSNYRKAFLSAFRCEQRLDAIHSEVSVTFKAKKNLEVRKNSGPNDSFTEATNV", "assay": "radioligand binding"}, "[5]": {"molecular_target": "T1, human NPY1R (Homo sapiens, UniProt P25929)", "T1 sequence (P25929 1-384)": "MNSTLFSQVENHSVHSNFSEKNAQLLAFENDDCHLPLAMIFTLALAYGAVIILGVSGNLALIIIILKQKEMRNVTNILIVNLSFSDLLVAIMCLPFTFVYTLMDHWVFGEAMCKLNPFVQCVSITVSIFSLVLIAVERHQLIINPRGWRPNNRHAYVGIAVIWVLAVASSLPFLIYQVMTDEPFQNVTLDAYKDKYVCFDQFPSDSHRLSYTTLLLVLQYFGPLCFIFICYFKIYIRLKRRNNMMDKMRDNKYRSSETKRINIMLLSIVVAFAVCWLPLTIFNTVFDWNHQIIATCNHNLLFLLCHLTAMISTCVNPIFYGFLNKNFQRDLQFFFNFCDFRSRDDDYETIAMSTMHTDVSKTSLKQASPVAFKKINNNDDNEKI", "assay": "Competitive radioligand binding, membrane preparations, 125I-PYY1–36", "details": "up to 1 μM"}, "[6]": {"molecular_target": "human NPY4R (Homo sapiens, UniProt P50391)", "sequence (P50391 whole entry)": "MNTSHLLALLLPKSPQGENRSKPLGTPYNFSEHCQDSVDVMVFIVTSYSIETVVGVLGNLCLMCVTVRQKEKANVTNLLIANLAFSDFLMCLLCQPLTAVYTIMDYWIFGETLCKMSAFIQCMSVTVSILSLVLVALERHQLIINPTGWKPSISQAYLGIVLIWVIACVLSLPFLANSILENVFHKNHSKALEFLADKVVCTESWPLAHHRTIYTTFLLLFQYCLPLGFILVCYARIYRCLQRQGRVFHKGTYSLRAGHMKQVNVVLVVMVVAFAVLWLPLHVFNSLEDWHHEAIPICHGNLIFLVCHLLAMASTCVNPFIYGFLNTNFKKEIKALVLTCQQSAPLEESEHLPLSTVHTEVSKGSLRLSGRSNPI", "assay": "Competitive radioligand binding, membrane preparations, 125I-PP", "details": "up to 1 μM"}, "[7]": {"assay": "Pharmacokinetic study in mice", "assay_type": "in vivo", "details": "male, NMRI, mouse, plasma, sc, 30 nmol/kg", "how_it_was_run": "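Male NMRI mice got a single dose of 30 nmol/kg, IV (N = 2) or SC (N = 3), in 50 mM phosphate pH 7.0 with 5% mannitol at 5 mL/kg. Plasma was sampled at several times after dosing, stored at -20 °C, and quantified by LC-MS/MS.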"}, "[8]": {"assay": "Pharmacokinetic study in dogs", "assay_type": "in vivo", "details": "male, beagle, dog, plasma, sc, 5 nmol/kg", "how_it_was_run": "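Male beagles were dosed once, IV 1.25 nmol/kg (N = 2) or SC 5 nmol/kg (N = 3). Plasma was sampled at several times after dosing, stored at -20 °C, and assayed by LC-MS/MS.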"}, "[9]": {"system": "male C57BL/6JRj mice", "assay": "Acute gastric emptying in lean mice", "assay_type": "in vivo, mouse", "how_it_was_run": "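Males aged 9–10 weeks were fasted 8.5 h, then a basal blood glucose sample was taken for randomisation. After a further 30 min fast they got one SC dose. At 3 h, glucose 2 g/kg plus acetaminophen 100 mg/kg was gavaged (10 mL/kg). Blood acetaminophen and glucose were measured pre-load (20 min) and at 10, 30 and 60 min post-load. Gastric emptying was read as change in acetaminophen exposure.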"}, "[10]": {"system": "Diet-induced obese (DIO) male C57BL6/J mice", "assay": "3D whole-brain c-Fos imaging", "assay_type": "in vivo, mouse", "details": "8 nmol/kg, 4 h after dosing", "how_it_was_run": "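Perfused 4 h post-dose. Brains were c-Fos immunolabelled, iDISCO+-cleared and imaged whole by light-sheet microscopy. c-Fos+ cells were atlas-mapped and counted per region, with region-wise statistics against vehicle.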"}, "[11]": {"system": "cynomolgus monkeys", "assay": "Cardiovascular study in cynomolgus monkeys", "assay_type": "in vivo, cynomolgus monkey", "details": "subcutaneous supratherapeutic doses"}},
  "note": "Numbered stars: 1 amine (or outer) side, 2 acyl side, 3 side chain; on linkers, the order of the positions; unused ones are H or OH. Side chains are listed from the residue outwards. Peptide text beside a SMILES is read from it. * marks the point of attachment. Cy5(nonsulfonated) = CN1C(=CC=CC=CC2=[N+](CCCCCC(=O)*)c3ccccc3C2(C)C)C(C)(C)c2ccccc21; C18 diacid = O=C(O)CCCCCCCCCCCCCCCCC(=O)*; γGlu = O=C(O)[C@H](CCC(=O)[*:2])N[*:1]; Isovaleryl = CC(C)CC(=O)*; AEEA = NCCOCCOCC(=O)O",
  "data": [
    {"compound": "survodutide [reference compound]", "values": [
      {"measurement": "bodyweight lowering versus baseline", "setting": "[1]; after 28 days, survodutide 7.5 nmol/kg", "value": 17, "unit": "%"},
      {"measurement": "bodyweight lowering compared with the vehicle group", "setting": "[1]; after 28 days, survodutide 7.5 nmol/kg alone or with 1 nmol/kg BI 1820237", "value": 21, "unit": "%"},
      {"measurement": "lean mass", "setting": "[1]; survodutide alone, or with 3 nmol/kg BI 1820237 at study start or 1 nmol/kg at Day 8", "value": "No significant change"}
    ]},
    {"compound": "CC[C@H](C)[C@H](NC(=O)[C@H](CCC(=O)O)NC(=O)[C@H](CCC(=O)O)NC(=O)[C@@H]1CCCN1C(=O)[C@H](CO)NC(=O)[C@H](C)NC(=O)[C@H](CC(=O)O)NC(=O)[C@H](CCCCNC(=O)CCCCC[N+]1=C(C=CC=CC=C2N(C)c3ccccc3C2(C)C)C(C)(C)c2ccccc21)NC(=O)[C@H](CCC(=O)O)NC(=O)[C@@H]1CCCN1C(=O)[C@H](CCCCNC(=O)COCCOCCNC(=O)COCCOCCNC(=O)CC[C@H](NC(=O)CCCCCCCCCCCCCCCCC(=O)O)C(=O)O)NC(=O)[C@H](C)NC(=O)[C@@H]1CCCN1C(=O)[C@H](C)NC(=O)CC(C)C)C(=O)N[C@@H](CCC(N)=O)C(=O)N[C@@H](CCCNC(=N)N)C(=O)N[C@@H](Cc1ccc(O)cc1)C(=O)N[C@@H](Cc1ccc(O)cc1)C(=O)N[C@H](C(=O)N[C@@H](CO)C(=O)N[C@@H](CC(C)C)C(=O)N[C@@H](CCCNC(=N)N)C(=O)N[C@@H](Cc1c[nH]cn1)C(=O)N[C@@H](Cc1ccc(O)cc1)C(=O)N[C@@H](Cc1ccc(O)cc1)C(=O)N[C@@H](CC(N)=O)C(=O)N[C@@H](Cc1c[nH]c2ccccc12)C(=O)N[C@@H](CC(C)C)C(=O)N[C@H](C(=O)N[C@@H](CCCNC(=N)N)C(=O)N[C@@H](CCC(N)=O)C(=O)N[C@@H](CCCNC(=N)N)C(=O)N[C@@H](Cc1ccc(O)cc1)C(N)=O)[C@@H](C)O)C(C)C", "note": "[BI 3005788] (Isovaleryl-APAK([AEEA-AEEA-γGlu-C18 diacid])PEK(Cy5(nonsulfonated))DASPEEIQRYYVSLRHYYNWLTRQRY-NH2; N-terminus and C-terminus assumed)", "values": [
      {"measurement": "lowering of food intake up to 6 h post-dosing", "setting": "[2]; acute dose 100 nmol/kg, Fig. S3a–b", "value": "comparable with BI 1820237 dosed at 30 nmol/kg"},
      {"measurement": "fluorescence signal distribution in the mouse brain", "setting": "[3]", "value": "accumulated in 5 circumventricular organs"}
    ]},
    {"compound": "BI 1820237 (peptide)", "values": [
      {"measurement": "Ki", "setting": "[4]", "value": 0.82, "unit": "nM"}
    ]},
    {"compound": "CC[C@H](C)[C@H](NC(=O)[C@H](CCC(=O)O)NC(=O)[C@H](CCC(=O)O)NC(=O)[C@@H]1CCCN1C(=O)[C@H](CO)NC(=O)[C@H](C)NC(=O)[C@H](CC(=O)O)NC(=O)[C@H](CCC(=O)O)NC(=O)[C@H](CCC(=O)O)NC(=O)[C@@H]1CCCN1C(=O)[C@H](CCCCNC(=O)COCCOCCNC(=O)COCCOCCNC(=O)CC[C@H](NC(=O)CCCCCCCCCCCCCCCCC(=O)O)C(=O)O)NC(=O)[C@H](C)NC(=O)[C@@H]1CCCN1C(=O)[C@H](C)NC(=O)CC(C)C)C(=O)N[C@@H](CCC(N)=O)C(=O)N[C@@H](CCCNC(=N)N)C(=O)N[C@@H](Cc1ccc(O)cc1)C(=O)N[C@@H](Cc1ccc(O)cc1)C(=O)N[C@H](C(=O)N[C@@H](CO)C(=O)N[C@@H](CC(C)C)C(=O)N[C@@H](CCCNC(=N)N)C(=O)N[C@@H](Cc1c[nH]cn1)C(=O)N[C@@H](Cc1ccc(O)cc1)C(=O)N[C@@H](Cc1ccc(O)cc1)C(=O)N[C@@H](CC(N)=O)C(=O)N[C@@H](Cc1c[nH]c2ccccc12)C(=O)N[C@@H](CC(C)C)C(=O)N[C@H](C(=O)N[C@@H](CCCNC(=N)N)C(=O)N[C@@H](CCC(N)=O)C(=O)N[C@@H](CCCNC(=N)N)C(=O)N[C@@H](Cc1ccc(O)cc1)C(N)=O)[C@@H](C)O)C(C)C", "note": "[BI 1820237]", "values": [
      {"measurement": "binding to human NPY subtype 1", "setting": "[5]", "value": "no binding was detected"},
      {"measurement": "binding to human NPY subtype 4", "setting": "[6]", "value": "no binding was detected"},
      {"measurement": "Tmax", "setting": "[7]", "value": 3, "unit": "h"},
      {"measurement": "MRT", "setting": "[8]", "value": 103, "unit": "h"},
      {"measurement": "Emax, inhibition of food intake over 24 h", "setting": "[2]; at the maximal tested dose of 100 nmol/kg", "value": "~85", "unit": "%"},
      {"measurement": "ED50, inhibition of food intake over 24 h", "setting": "[2]; single subcutaneous dose", "value": 14, "unit": "nmol/kg"},
      {"measurement": "ED50, reduction of gastric emptying", "setting": "[9]; lean mice, single dose, acetaminophen exposure", "value": "~2", "unit": "nmol/kg"},
      {"measurement": "Glucose excursion", "setting": "[9]; oral glucose 2 g/kg, same experiment", "value": "not affected"},
      {"measurement": "weight of the epididymal adipose tissue compared with the vehicle group", "setting": "[1]; study end, BI 1820237 1 nmol/kg alone or with survodutide 7.5 nmol/kg", "value": "did not reduce"},
      {"measurement": "food intake reduction on Day 1, 24 h post-dosing", "setting": "[1]; 3 nmol/kg once daily s.c.", "value": 18, "unit": "%"},
      {"measurement": "food intake reduction on Day 1, 24 h post-dosing", "setting": "[1]; 10 nmol/kg once daily s.c.", "value": 59, "unit": "%"},
      {"measurement": "maximal bodyweight-lowering effect (reduction)", "setting": "[1]; 30 nmol/kg at Day 5 of dosing", "value": 9, "unit": "%"},
      {"measurement": "food intake reduction on Day 1, 24 h post-dosing", "setting": "[1]; 30 nmol/kg once daily s.c.", "value": 71, "unit": "%"},
      {"measurement": "bodyweight reduction at the end of the study (non-significant)", "setting": "[1]; 30 nmol/kg once daily, 4 weeks", "value": 2, "unit": "%"},
      {"measurement": "food intake after 4–5 days of dosing", "setting": "[1]; 100 nmol/kg once daily", "value": "higher than the food intake in the vehicle group"},
      {"measurement": "food intake reduction on Day 1, 24 h post-dosing", "setting": "[1]; 100 nmol/kg once daily s.c.", "value": 56, "unit": "%"},
      {"measurement": "food intake after 4–5 days of dosing", "setting": "[1]; 3, 10 and 30 nmol/kg once daily", "value": "returned to the level of the vehicle-treated group"},
      {"measurement": "effect on bodyweight at the end of the study", "setting": "[1]; other doses (3, 10, 100 nmol/kg) once daily, 4 weeks", "value": "no effect"},
      {"measurement": "whole-brain c-Fos expression compared with vehicle", "setting": "[10]", "value": "little or no difference"},
      {"measurement": "emesis", "setting": "[11]", "value": "induced emesis"}
    ]}
  ]
}
